Reference: ChEMBL document CHEMBL2384952, “Synthesis, antifungal and cytotoxic activities of 2-aryl-3-((piperidin-1-yl)ethyl)thiazolidinones” (Eur J Med Chem, 2013)
Values after ≈ are worked out from the molar mass of the structure shown.

Assays:
Vero [1] = experiment: Cytotoxicity against African green monkey Vero cells at 12.3 ug/mL by neutral red dye uptake assay relative to control; format: cell-based; conditions: chlorocebus sabaeus
In short: (§1)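 Vero cells (over 99% viable by trypan blue exclusion) were exposed to serial compound dilutions in E-MEM, with fresh E-MEM as negative control, for 72 h at 37 °C, 5% CO2. Cells were then given 3.3 mg/L neutral red for 2 h, and the dye was extracted with 50% ethanol/1% acetic acid. A540 was read, and viability was calculated as treated/control absorbance × 100.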

Vero [2] = experiment: Cytotoxicity against African green monkey Vero cells at 25 ug/mL by neutral red dye uptake assay relative to control; format: cell-based; conditions: chlorocebus sabaeus; in short: as §1
Vero [3] = experiment: Cytotoxicity against African green monkey Vero cells at 49 ug/mL by neutral red dye uptake assay relative to control; format: cell-based; conditions: chlorocebus sabaeus; in short: as §1
Vero [4] = experiment: Cytotoxicity against African green monkey Vero cells at 98 ug/mL by neutral red dye uptake assay relative to control; format: cell-based; conditions: chlorocebus sabaeus; in short: as §1
Vero [5] = experiment: Cytotoxicity against African green monkey Vero cells at 197 ug/mL by neutral red dye uptake assay relative to control; format: cell-based; conditions: chlorocebus sabaeus; in short: as §1
Vero [6] = experiment: Cytotoxicity against African green monkey Vero cells at 394 ug/mL by neutral red dye uptake assay relative to control; format: cell-based; conditions: chlorocebus sabaeus; in short: as §1
Vero [7] = experiment: Cytotoxicity against African green monkey Vero cells at 787 ug/mL by neutral red dye uptake assay relative to control; format: cell-based; conditions: chlorocebus sabaeus; in short: as §1
Vero [8] = experiment: Cytotoxicity against African green monkey Vero cells at 1575 ug/mL by neutral red dye uptake assay relative to control; format: cell-based; conditions: chlorocebus sabaeus; in short: as §1
Vero [9] = experiment: Cytotoxicity against African green monkey Vero cells at 3150 ug/mL by neutral red dye uptake assay relative to control; format: cell-based; conditions: chlorocebus sabaeus; in short: as §1
Candida parapsilosis = experiment: Antifungal activity against Candida parapsilosis after 48 hrs by CLSI M27A3 broth microdilution method; format: functional; conditions: Lodderomyces parapsilosis
In short: (§2)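 Yeasts were kept on Sabouraud dextrose agar and subcultured at 35 °C for at least 2 days. They were suspended in saline to McFarland 0.5 and diluted in RPMI. Ten successive dilutions were made from a 1.6 mg/mL DMSO stock per CLSI broth microdilution, then incubated at 37 °C for 48 h. Growth was read visually against a growth-control well, and MIC is the lowest concentration inhibiting growth.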

Geotrichum = experiment: Antifungal activity against Geotrichum species after 48 hrs by CLSI M27A3 broth microdilution method; format: functional; in short: as §2
Papiliotrema laurentii = experiment: Antifungal activity against Cryptococcus laurentii after 48 hrs by CLSI M27A3 broth microdilution method; format: functional; in short: as §2
Rhodotorula = experiment: Antifungal activity against Rhodotorula species after 48 hrs by CLSI M27A3 broth microdilution method; format: functional; in short: as §2
Candida albicans = experiment: Antifungal activity against Candida albicans after 48 hrs by CLSI M27A3 broth microdilution method; format: functional; in short: as §2
Trichosporon asahii = experiment: Antifungal activity against Trichosporon asahii after 48 hrs by CLSI M27A3 broth microdilution method; format: functional; in short: as §2
[10] = tested on: Meyerozyma guilliermondii; experiment: Antifungal activity against Candida guilliermondii after 48 hrs by CLSI M27A3 broth microdilution method; format: functional; in short: as §2

MIC (Candida parapsilosis) | MIC (Geotrichum) | MIC (Papiliotrema laurentii) | MIC (Rhodotorula) | MIC (Candida albicans) | Compound | Cell viability (Vero [1]) | Cell viability (Vero [2]) | Cell viability (Vero [3]) | Cell viability (Vero [4]) | Cell viability (Vero [5]) | Cell viability (Vero [6]) | Cell viability (Vero [7]) | Cell viability (Vero [8]) | Cell viability (Vero [9]) | MFC (Candida parapsilosis) | MFC (Geotrichum) | MFC (Papiliotrema laurentii) | MFC (Rhodotorula) | MFC (Candida albicans) | MFC (Trichosporon asahii) | other results
100 µg/mL (≈ 298 µM) | 50 µg/mL (≈ 149 µM) | 100 µg/mL (≈ 298 µM) | 30 µg/mL (≈ 89.4 µM) | 62 µg/mL (≈ 185 µM) | O=C1CSC(c2ccc([N+](=O)[O-])cc2)N1CCN1CCCCC1 (stereo not drawn) | 100% | 100% | 100% | 87% | 72% | 66% | 21% | 15% | 10% | 100 µg/mL (≈ 298 µM) | 50 µg/mL (≈ 149 µM) | 100 µg/mL (≈ 298 µM) | 30 µg/mL (≈ 89.4 µM) | 62 µg/mL (≈ 185 µM) | 100 µg/mL (≈ 298 µM) | MIC (Trichosporon asahii): 100 µg/mL (≈ 298 µM); MFC [10]: 100 µg/mL (≈ 298 µM); MIC [10]: 100 µg/mL (≈ 298 µM)
50 µg/mL (≈ 156 µM) | > 400 µg/mL | 100 µg/mL (≈ 312 µM) | 33.5 µg/mL (≈ 105 µM) | 75 µg/mL (≈ 234 µM) | COc1ccc(C2SCC(=O)N2CCN2CCCCC2)cc1 (stereo not drawn) | 100% | 100% | 100% | 89% | 87% | 73% | 33% | 11% | 11% | 50 µg/mL (≈ 156 µM) | > 400 µg/mL | 100 µg/mL (≈ 312 µM) | 33.5 µg/mL (≈ 105 µM) | 75 µg/mL (≈ 234 µM) | > 400 µg/mL | MIC (Trichosporon asahii): > 400 µg/mL; MFC [10]: 100 µg/mL (≈ 312 µM); MIC [10]: 100 µg/mL (≈ 312 µM)
100 µg/mL (≈ 324 µM) | 50 µg/mL (≈ 162 µM) | 100 µg/mL (≈ 324 µM) | 25 µg/mL (≈ 81.1 µM) | 45 µg/mL (≈ 146 µM) | O=C1CSC(c2ccc(F)cc2)N1CCN1CCCCC1 (stereo not drawn) | 100% | 100% | 100% | 87% | 73% | 52% | 17% | 14% | 11% | 100 µg/mL (≈ 324 µM) | 50 µg/mL (≈ 162 µM) | 100 µg/mL (≈ 324 µM) | 25 µg/mL (≈ 81.1 µM) | 45 µg/mL (≈ 146 µM) | 100 µg/mL (≈ 324 µM) | MIC (Trichosporon asahii): 100 µg/mL (≈ 324 µM); MFC [10]: 100 µg/mL (≈ 324 µM); MIC [10]: 100 µg/mL (≈ 324 µM)
100 µg/mL (≈ 308 µM) | 50 µg/mL (≈ 154 µM) | 100 µg/mL (≈ 308 µM) | 33 µg/mL (≈ 102 µM) | 75 µg/mL (≈ 231 µM) | O=C1CSC(c2ccccc2Cl)N1CCN1CCCCC1 (stereo not drawn) | 100% | 100% | 100% | 94% | 71% | 31% | 38% | 16% | 22% | 100 µg/mL (≈ 308 µM) | 50 µg/mL (≈ 154 µM) | 100 µg/mL (≈ 308 µM) | 33 µg/mL (≈ 102 µM) | 75 µg/mL (≈ 231 µM) | 66.5 µg/mL (≈ 205 µM) | MIC (Trichosporon asahii): 66.5 µg/mL (≈ 205 µM); MFC [10]: 100 µg/mL (≈ 308 µM); MIC [10]: 100 µg/mL (≈ 308 µM)
100 µg/mL (≈ 308 µM) | 50 µg/mL (≈ 154 µM) | 100 µg/mL (≈ 308 µM) | 25 µg/mL (≈ 77 µM) | 62 µg/mL (≈ 191 µM) | O=C1CSC(c2cccc(Cl)c2)N1CCN1CCCCC1 (stereo not drawn) | 100% | 100% | 100% | 100% | 77% | 45% | 31% | 20% | 15% | 100 µg/mL (≈ 308 µM) | 50 µg/mL (≈ 154 µM) | 100 µg/mL (≈ 308 µM) | 25 µg/mL (≈ 77 µM) | 62 µg/mL (≈ 191 µM) | 100 µg/mL (≈ 308 µM) | MIC (Trichosporon asahii): 100 µg/mL (≈ 308 µM); MFC [10]: 100 µg/mL (≈ 308 µM); MIC [10]: 100 µg/mL (≈ 308 µM)
100 µg/mL (≈ 308 µM) | 50 µg/mL (≈ 154 µM) | 100 µg/mL (≈ 308 µM) | 50 µg/mL (≈ 154 µM) | 62 µg/mL (≈ 191 µM) | O=C1CSC(c2ccc(Cl)cc2)N1CCN1CCCCC1 (stereo not drawn) | 90% | 84% | 84% | 74% | 68% | 28% | 15% | 13% | 11% | 100 µg/mL (≈ 308 µM) | 50 µg/mL (≈ 154 µM) | 100 µg/mL (≈ 308 µM) | 50 µg/mL (≈ 154 µM) | 62 µg/mL (≈ 191 µM) | 50 µg/mL (≈ 154 µM) | MIC (Trichosporon asahii): 50 µg/mL (≈ 154 µM); MFC [10]: 100 µg/mL (≈ 308 µM); MIC [10]: 100 µg/mL (≈ 308 µM)
